Results reported in ChEMBL document CHEMBL5344476, “Development of Hsp90 C-terminal inhibitors with noviomimetics that manifest anti-proliferative activities” (RSC Med Chem, 2024).
Activity calls are given as the source filed them. The calls are words filed in the database; no cut-off is given here.

What was measured:
[1] = tested on: PC-3; assay: Antiproliferative activity against human PC-3 cells assessed as inhibition of cell growth incubated for 72 hrs by MTS assay; format: functional, cell-based; conditions: PC-3, 72 h
Summary of the method: (§1)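 Cells were grown at 37°C under 5% CO₂: PC3 in RPMI-1640, MDA-MB-231 in DMEM, and SKBr3 in McCoy's. They were seeded at 2000 cells/well and left for 24 h, then exposed for 72 h to varying concentrations or vehicle (0.5% DMSO final). Viability was read by MTS/PES absorbance at 490 nm relative to control. IC50 came from concentration-response curves; values are means ± SD of two independent experiments.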

[2] = tested on: MDA-MB-231; assay: Antiproliferative activity against human MDA-MB-231 cells assessed as inhibition of cell growth incubated for 72 hrs by MTS assay; format: functional, cell-based; conditions: MDA-MB-231, 72 h; summary of the method: as §1
[3] = tested on: SK-BR-3; assay: Antiproliferative activity against human SK-BR-3 cells assessed as inhibition of cell growth incubated for 72 hrs by MTS assay; format: functional, cell-based; conditions: SK-BR-3, 72 h; summary of the method: as §1
[4] = target: T1, Heat shock protein HSP90 (Homo sapiens) (UniProt P07900+P08238); assay: Inhibition of C-terminal HSP90 in human SK-BR-3 cells assessed as reduction in HSR induction with constant Hsp70 level at 0.1 to 10 uM incubated for 24 hrs by Western blot analysis; format: cell-based; conditions: dose 0.1-10 µM
Summary of the method: (§2)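 SKBr3 cells were seeded at 700,000/well and grown to ~80% confluency. They were treated for 24 h with compound or vehicle (1% DMSO), then lysed in Triton/SDS buffer with protease and phosphatase inhibitors. Protein (20 ug, BCA-normalized) was run on 10% SDS-PAGE and transferred to PVDF. Blots were probed overnight at 4°C with 1:1000 anti-HER2, Hsp70, Hsp90, Akt, CDK6 or β-actin, then detected by HRP secondary and ECL.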

[5] = target: T1, Heat shock protein HSP90 (Homo sapiens); assay: Inhibition of C-terminal HSP90 in human SK-BR-3 cells assessed as HER-2 degradation incubated for 24 hrs by Western blot analysis; format: cell-based; conditions: dose 0.1-10 µM; summary of the method: as §2
[6] = target: T1, Heat shock protein HSP90 (Homo sapiens); assay: Inhibition of C-terminal HSP90 in human SK-BR-3 cells at 0.1 to 10 uM incubated for 24 hrs by Western blot analysis; conditions: dose 0.1-10 µM
[7] = tested on: SK-BR-3; assay: Effect on HSP90 independent beta-actin protein level in human SK-BR-3 cells at 0.1 to 10 uM incubated for 24 hrs by Western blot analysis; format: functional, cell-based; conditions: dose 0.1-10 µM; summary of the method: as §2
[8] = tested on: SK-BR-3; assay: Antiproliferative activity against human SK-BR-3 cells; format: functional, cell-based
Summary of the method: as §1, with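 “They” for “Cells were grown at 37°C under 5% CO₂: PC3 in RPMI-1640, MDA-MB-231 in DMEM, and SKBr3 in McCoy's. They”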

SMILES	IC50 [1] [µM]	IC50 [2] [µM]	IC50 [3] [µM]	inhibition [4]	inhibition [5]	inhibition [6]	Activity [7]	IC50 [8] [µM]
COc1cccc(-c2cc(C(=O)NCCc3ccc(OC4CCC(CNc5ccccc5)CC4)cc3-c3cccc(F)c3)ccc2OC)c1 (stereo unspecified)	> 50	> 50	> 50					
CCCN1CCC(Oc2ccc(CCNC(=O)c3ccc(OC)c(-c4cccc(OC)c4)c3)c(-c3cccc(F)c3)c2)CC1	11	6.37	0.56					
C=CCN1CCC(Oc2ccc(CCNC(=O)c3ccc(OC)c(-c4cccc(OC)c4)c3)c(-c3cccc(F)c3)c2)CC1	12.7	7.35	6.43					
COc1cccc(-c2cc(C(=O)NCCc3ccc(OC4CCC(C(=O)Nc5ccccc5)CC4)cc3-c3cccc(F)c3)ccc2OC)c1 (stereo unspecified)	> 50	> 50	> 50					
CC(C)=CCc1cc(C(=O)NCCc2ccc(OC3CCC(CCc4ccccc4)CC3)cc2-c2cccc(F)c2)ccc1O (stereo unspecified)	> 50	> 50	> 50					
COc1cccc(-c2cc(C(=O)NCCc3ccc(OC4CCC(C(=O)Oc5ccccc5)CC4)cc3-c3cccc(F)c3)ccc2OC)c1 (stereo unspecified)	> 50	> 50	> 50					
CC(C)=CCc1cc(C(=O)NCCc2ccc(OC3CCC(SCc4ccccc4)CC3)cc2-c2cccc(F)c2)ccc1O (stereo unspecified)	> 50	> 50	> 50					
CC(C)=CCc1cc(C(=O)NCCc2ccc(OC3CCC(Cc4ccccc4)CC3)cc2-c2cccc(F)c2)ccc1O (stereo unspecified)	> 50	> 50	> 50					
COc1cccc(-c2cc(C(=O)NCCc3ccc(OC4CCN(C)CC4)cc3-c3cccc(F)c3)ccc2OC)c1	6.6	4.87	3.46					
COc1cccc(-c2cc(C(=O)NCCc3ccc(OC4CCC(SCc5ccccc5)CC4)cc3-c3cccc(F)c3)ccc2OC)c1 (stereo unspecified)	> 50	> 50	> 50					
COc1cccc(-c2cc(C(=O)NCCc3ccc(OC4CCC(COc5ccccc5)CC4)cc3-c3cccc(F)c3)ccc2OC)c1 (stereo unspecified)	> 50	> 50	> 50					
COc1cccc(-c2cc(C(=O)NCCc3ccc(OC4CCCCC4)cc3-c3cccc(F)c3)ccc2OC)c1	> 50	> 50	> 50					
COc1cccc(-c2cc(C(=O)NCCc3ccc(OC4CCNCC4)cc3-c3cccc(F)c3)ccc2OC)c1	3.08	3.29	0.9	Active	Dose-Dependent Effect	Active	inactive	
COc1cccc(-c2cc(C(=O)NCCc3ccc(OC4CCC(CCc5ccccc5)CC4)cc3-c3cccc(F)c3)ccc2OC)c1 (stereo unspecified)	> 50	> 50	> 50					
CCCC1CCC(Oc2ccc(CCNC(=O)c3ccc(OC)c(-c4cccc(OC)c4)c3)c(-c3cccc(F)c3)c2)CC1 (stereo unspecified)	> 50	> 50	> 50					
CCN1CCC(Oc2ccc(CCNC(=O)c3ccc(OC)c(-c4cccc(OC)c4)c3)c(-c3cccc(F)c3)c2)CC1	13.5	8.46	6.6					
COc1cccc(-c2cc(C(=O)NCCc3ccc(OC4CCN(C(C)C)CC4)cc3-c3cccc(F)c3)ccc2OC)c1	13.6	9.35	6.61					
COc1cccc(-c2cc(C(=O)NCCc3ccc(OC4CCC(OCc5ccccc5)CC4)cc3-c3cccc(F)c3)ccc2OC)c1 (stereo unspecified)	> 50	> 50	> 50					
COc1cccc(-c2cc(C(=O)NCCc3ccc(OC4CCC(CSc5ccccc5)CC4)cc3-c3cccc(F)c3)ccc2OC)c1 (stereo unspecified)	> 50	> 50	> 50					
CC(=O)NCCc1ccc(OC2CCC(OCc3ccccc3)CC2)cc1-c1cccc(F)c1 (stereo unspecified)								> 50
COc1cccc(-c2cc(C(=O)NCCc3ccc(OCCCB4OC(C)(C)C(C)(C)O4)cc3-c3cccc(F)c3)ccc2OC)c1	8.07	35.1	15.3					
COc1cccc(-c2cc(C(=O)NCCc3ccc(OCCCB(O)O)cc3-c3cccc(F)c3)ccc2OC)c1	13.3	36.6	21.6					
COc1cccc(-c2cc(C(=O)NCCc3ccc(OC4CCN(Cc5ccccc5)CC4)cc3-c3cccc(F)c3)ccc2OC)c1	> 50	> 50	> 50					
COC(=O)C1CCC(Oc2ccc(CCNC(=O)c3ccc(OC)c(-c4cccc(OC)c4)c3)c(-c3cccc(F)c3)c2)CC1 (stereo unspecified)	> 50	> 50	> 50					
CNC(=O)C1CCC(Oc2ccc(CCNC(=O)c3ccc(OC)c(-c4cccc(OC)c4)c3)c(-c3cccc(F)c3)c2)CC1 (stereo unspecified)	> 50	> 50	> 50					
COc1cccc(-c2cc(C(=O)NCCc3ccc(OC4CCC(C(F)(F)Oc5ccccc5)CC4)cc3-c3cccc(F)c3)ccc2OC)c1 (stereo unspecified)	> 50	> 50	> 50					
COc1cccc(-c2cc(C(=O)NCCc3ccc(OC4CCC(Cc5ccccc5)CC4)cc3-c3cccc(F)c3)ccc2OC)c1 (stereo unspecified)	> 50	> 50	> 50					
COc1cccc(-c2cc(C(=O)NCCc3ccc(OC4CCOCC4)cc3-c3cccc(F)c3)ccc2OC)c1	> 50	> 50	> 50					
